From ChEMBL document CHEMBL4480406, “Discovery of an SSTR2-Targeting Maytansinoid Conjugate (PEN-221) with Potent Activity in Vitro and in Vivo” (J Med Chem, 2019)
The source made the active and inactive calls. The calls are words filed in the database; no cut-off is given here.

Key:
[1] = molecular target: T1, Somatostatin receptor type 2 (Homo sapiens, UniProt P30874); test: Displacement of [125I]somatostatin from human SSTR2 expressed in CHO-K1 cell membranes after 240 mins
Procedure, shortened: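 Membranes from CHO-K1 cells stably expressing human SSTR2, prepared in modified HEPES pH 7.4. Nonspecific binding was defined with 1 µM somatostatin. Bound ligand was measured by filtration, 3 washes and counting. Six test concentrations were run, top 10 nM, in five-fold dilutions.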

NCI-H524 [2] = test: Cytotoxicity in human NCI-H524 cells pre-incubated for 2 hrs in presence of 100 uM octreotide followed by compound wash out and subsequently incubated for 70 hrs by Cell Titer Glo assay; assay type: functional, cell-based
Procedure, shortened: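 Octreotide receptor-blockade variant: NCI-H524 cells (5,000/well) were pretreated with octreotide acetate for 30 min, then given compound for 2 h in a ten-point three-fold series.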

NCI-H524 [3] = test: Cytotoxicity in human NCI-H524 cells pre-incubated for 2 hrs followed by compound wash out and subsequently incubated for 70 hrs by Cell Titer Glo assay; assay type: functional, cell-based
Procedure, shortened: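 Cells were then spun, washed with fresh medium, resuspended and grown a further 70 h. Proliferation was read by CellTiter-Glo luminescence, and % inhibition calculated relative to vehicle. IC50 came from a four-parameter nonlinear fit.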

[4] = molecular target: T1, Somatostatin receptor type 2; test: Binding affinity to human SSTR2 expressed in CHO-K1 cells assessed as induction of SSTR2 internalization after 4 hrs by chemiluminescent assay; assay type: cell-based
[5] = AUC (0 to 6 hrs) in Beagle dog at 0.1 mg/kg, iv; assay type: ADME, organism-based, Canis lupus familiaris; design: dose 0.1 mg/kg, time < 6 hr, route intravenous; details: in vivo
[6] = Half life of the compound in phosphate buffer at 1 mM in presence of GSH by LC-MS/MS analysis; assay type: physicochemical; details: phosphate buffer with GSH
Procedure, shortened: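 Conjugate, added from a 1 mM methanol stock, was incubated in 5 mM GSH at 37 °C. Aliquots taken from 30 min to 6 h were quenched into N-ethyl maleimide in 1% ethanol, and remaining parent conjugate was measured by LC-MS/MS.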

[7] = Half life in Beagle dog at 0.1 mg/kg, iv; assay type: ADME, organism-based, Canis lupus familiaris; details: in vivo
[8] = Clearance in Beagle dog at 0.1 mg/kg, iv; assay type: ADME, organism-based, Canis lupus familiaris; details: in vivo
[9] = Toxicity in CrTac:NCr-Foxn1nu mouse xenografted with human NCI-H69 cells assessed as body weight loss at 2 mg/kg, iv measured up to 40 days; assay type: organism-based; details: in vivo, 960 h
[10] = Cmax in Beagle dog at 0.1 mg/kg, iv; assay type: ADME, organism-based, Canis lupus familiaris; design: dose 0.1 mg/kg, route intravenous; details: in vivo
NCI-H69 [11] = test: Antitumor activity against human NCI-H69 cells xenografted in CrTac:NCr-Foxn1nu mouse assessed as tumor regression at 2 mg/kg, iv measured up to 40 days; assay type: functional
Procedure, shortened: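 Female athymic nude mice were implanted subcutaneously in the right flank with 2.5 × 10^6 NCI-H69 cells (RPMI 1640/10% FBS culture) in media:Matrigel (1:1). At 150-250 mm3, mice were randomized into groups of 10. Compound in 10% propylene glycol in 5 mM citrate buffer (pH=4) was given by tail-vein i.v. injection on indicated days. Tumor volume was measured by calipers as (w2 × l)/2, reported as mean ± SEM.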

NCI-H69 [12] = test: Antitumor activity against human NCI-H69 cells xenografted in CrTac:NCr-Foxn1nu mouse assessed as tumor regression at 0.7 mg/kg, iv measured up to 20 days; assay type: functional, organism-based
Procedure, shortened: (§1)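 Female athymic nude mice were implanted subcutaneously in the right flank with 2.5 × 10^6 NCI-H69 cells in medium/Matrigel 1:1. At 150-250 mm3, animals were randomized into groups of 10. Dosing was by tail-vein injection in 10% propylene glycol in 5 mM citrate pH 4 on the indicated days. Caliper volumes were calculated as (w2 × l)/2 and reported as mean ± SEM.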

[13] = Drug uptake in tumor of CrTac:NCr-Foxn1nu mouse xenografted with human NCI-H69 cells assessed as DM1 level at 1 mg/kg, iv measured after 24 hrs by LC-MS/MS analysis relative to DM1 alone; assay type: ADME, organism-based, Neoplasm; details: in vivo
Procedure, shortened: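 NCI-H69 subcutaneous tumors of 250-600 mm3 in nude mice, groups of 3, dosed i.v. Free DM1 was given in 10% propylene glycol/WFI, conjugates in 10% propylene glycol/5 mM citrate pH 4. Tumors were excised at 24 h and homogenized 1:4 (w/v) in 0.1 M ammonium bicarbonate pH 8.0. Homogenate was reduced with TCEP in acetonitrile (15 min, 37 °C), capped with 0.2 M NEM (15 min, 37 °C), and DM1-NEM quantified by LC-MS/MS against standards in blank tumor homogenate. Values were normalized to DM1 dose.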

[14] = molecular target: T2, Somatostatin receptor type 5 (Homo sapiens, UniProt P35346); test: Agonist activity at SSTR5 (unknown origin) assessed as effect on calcium flux incubated for 180 secs by FLIPR assay; assay type: functional
[15] = molecular target: T2, Somatostatin receptor type 5; test: Displacement of [125I]somatostatin from human SSTR5 expressed in CHO-K1 cell membranes after 120 mins
[16] = Apparent permeability from apical to basolateral side in human Caco2 cells; assay type: ADME, cell-based; details: Caco-2
[17] = molecular target: T2, Somatostatin receptor type 5; test: Antagonist activity at SSTR5 (unknown origin) assessed as effect on agonist-induced calcium flux incubated for 180 secs by FLIPR assay; assay type: functional
[18] = molecular target: Somatostatin receptor type 3 (Homo sapiens, UniProt P32745); test: Displacement of [125I]somatostatin from human SSTR3 expressed in CHO-K1 cell membranes after 120 mins
IMR-32 = test: Antitumor activity against human IMR32 cells xenografted in CrTac:NCr-Foxn1nu mouse assessed as tumor regression at […], iv measured up to 20 days; assay type: functional
NCI-H69 [19] = test: Antitumor activity against human NCI-H69 cells xenografted in CrTac:NCr-Foxn1nu mouse assessed as tumor regression at 1.3 mg/kg, iv measured up to 40 days; assay type: functional, organism-based; procedure, shortened: as §1
[20] = molecular target: Somatostatin receptor type 1 (Homo sapiens, UniProt P30872); test: Displacement of [125I]somatostatin from human SSTR1 expressed in CHO-K1 cell membranes after 120 mins
[21] = molecular target: Somatostatin receptor type 4 (Homo sapiens, UniProt P31391); test: Displacement of [125I]somatostatin from human SSTR4 expressed in CHO-K1 cell membranes after 120 mins
[22] = Antitumor activity against human HCC33 cells xenografted in CrTac:NCr-Foxn1nu mouse assessed as tumor regression at 1 mg/kg, iv measured up to 16 days; assay type: functional
Procedure, shortened: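 Female athymic nude mice received subcutaneous right-flank implants in media:Matrigel (1:1): 2.5 × 10^6 HCC-33 cells (RPMI 1640/10% FBS) or 1 x 10^7 IMR-32 cells (EMEM/10% FBS). At 150-250 mm3, mice were randomized into groups of 10. Dosing was tail-vein i.v. on indicated days in 0.1% Solutol HS 15/5% mannitol/WFI. Caliper volume was (w2 × l)/2, reported as group mean ± SEM.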

[23] = molecular target: T1, Somatostatin receptor type 2; test: Antagonist activity at SSTR2 (unknown origin) assessed as effect on agonist-induced calcium flux incubated for 180 secs by FLIPR assay; assay type: functional
[24] = molecular target: T1, Somatostatin receptor type 2; test: Agonist activity at SSTR2 (unknown origin) assessed as effect on calcium flux incubated for 180 secs by FLIPR assay; assay type: functional

T1 sequence (P30874 whole entry): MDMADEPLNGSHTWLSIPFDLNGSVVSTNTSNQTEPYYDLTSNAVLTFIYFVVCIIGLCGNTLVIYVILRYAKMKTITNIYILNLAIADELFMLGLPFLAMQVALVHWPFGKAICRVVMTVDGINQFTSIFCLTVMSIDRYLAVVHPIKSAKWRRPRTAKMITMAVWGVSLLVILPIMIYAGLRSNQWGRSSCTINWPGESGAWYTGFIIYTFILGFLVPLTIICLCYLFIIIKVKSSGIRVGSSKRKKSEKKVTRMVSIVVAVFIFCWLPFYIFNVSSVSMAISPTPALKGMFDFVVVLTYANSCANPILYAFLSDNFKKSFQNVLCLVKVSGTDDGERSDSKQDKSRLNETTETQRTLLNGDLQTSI
T2 sequence (P35346 whole entry): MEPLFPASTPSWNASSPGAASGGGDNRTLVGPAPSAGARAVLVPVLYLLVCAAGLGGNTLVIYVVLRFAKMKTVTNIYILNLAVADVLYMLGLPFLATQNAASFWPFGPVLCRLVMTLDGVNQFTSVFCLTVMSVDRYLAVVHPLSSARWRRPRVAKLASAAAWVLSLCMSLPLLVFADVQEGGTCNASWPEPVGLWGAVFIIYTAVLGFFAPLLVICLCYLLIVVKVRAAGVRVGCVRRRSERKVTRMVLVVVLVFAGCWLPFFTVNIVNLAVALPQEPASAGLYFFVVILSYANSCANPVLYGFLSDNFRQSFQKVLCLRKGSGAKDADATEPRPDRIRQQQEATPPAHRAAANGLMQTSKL
Somatostatin receptor type 4, sequence (P31391 whole entry): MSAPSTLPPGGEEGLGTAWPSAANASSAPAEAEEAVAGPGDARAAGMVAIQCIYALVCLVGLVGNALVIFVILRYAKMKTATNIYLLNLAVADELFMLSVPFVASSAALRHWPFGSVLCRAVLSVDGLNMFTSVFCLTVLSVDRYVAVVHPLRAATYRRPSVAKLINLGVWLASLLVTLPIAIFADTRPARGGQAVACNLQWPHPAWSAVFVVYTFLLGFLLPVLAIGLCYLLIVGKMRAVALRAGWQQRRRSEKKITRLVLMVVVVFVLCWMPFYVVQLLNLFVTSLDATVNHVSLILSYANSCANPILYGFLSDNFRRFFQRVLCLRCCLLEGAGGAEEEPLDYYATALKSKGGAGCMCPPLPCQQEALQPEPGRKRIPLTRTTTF
Somatostatin receptor type 1, sequence (P30872 whole entry): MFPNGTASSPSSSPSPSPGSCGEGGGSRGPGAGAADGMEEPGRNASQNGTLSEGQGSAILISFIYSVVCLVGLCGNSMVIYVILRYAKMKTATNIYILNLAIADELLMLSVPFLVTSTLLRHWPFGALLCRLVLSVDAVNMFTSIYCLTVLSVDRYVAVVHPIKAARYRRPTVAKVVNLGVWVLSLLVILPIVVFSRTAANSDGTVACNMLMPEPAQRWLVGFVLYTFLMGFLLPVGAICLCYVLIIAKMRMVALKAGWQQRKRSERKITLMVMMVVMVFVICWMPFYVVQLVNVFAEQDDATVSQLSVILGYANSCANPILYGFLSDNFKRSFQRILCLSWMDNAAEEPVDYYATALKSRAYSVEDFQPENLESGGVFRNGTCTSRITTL
Somatostatin receptor type 3, sequence (P32745 whole entry): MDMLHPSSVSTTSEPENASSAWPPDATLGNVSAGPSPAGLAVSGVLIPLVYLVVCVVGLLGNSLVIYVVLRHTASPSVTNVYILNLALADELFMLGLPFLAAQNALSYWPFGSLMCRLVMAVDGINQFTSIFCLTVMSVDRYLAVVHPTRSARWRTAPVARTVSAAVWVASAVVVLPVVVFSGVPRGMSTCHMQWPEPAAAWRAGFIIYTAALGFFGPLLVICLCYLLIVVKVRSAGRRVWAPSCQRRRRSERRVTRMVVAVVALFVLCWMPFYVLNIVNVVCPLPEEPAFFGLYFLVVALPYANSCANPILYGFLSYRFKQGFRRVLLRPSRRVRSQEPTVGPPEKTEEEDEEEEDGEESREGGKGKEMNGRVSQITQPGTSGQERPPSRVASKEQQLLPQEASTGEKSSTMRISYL

Row | Compound | Ki [1] [nM] | IC50 (NCI-H524 [2]) [nM] | IC50 (NCI-H524 [3]) [nM] | EC50 [4] [nM] | AUC(0-t) at 6 h [5] [µM·h] | half-life at 1000 µM [6] [h] | half-life [7] [h] | clearance [8] [mL/min/kg] | Activity [9] | Cmax [10] [nM] | Activity (NCI-H69 [11]) [%] | Drug uptake [13] | also measured
1 | CO[C@H]1C(=O)[C@]2(C)[C@@H](OC)C[C@H]3OC[C@@]3(OC(C)=O)[C@H]2[C@H](OC(=O)c2ccccc2)[C@]2(O)C[C@H](OC(=O)[C@H](OC(=O)OCCSSC[C@H](NC(=O)[C@@H]3CSSC[C@H](NC(=O)[C@H](N)Cc4ccccc4)C(=O)N[C@@H](Cc4ccc(O)cc4)C(=O)N[C@H](Cc4c[nH]c5ccccc45)C(=O)N[C@@H](CCCCN)C(=O)N[C@@H]([C@@H](C)O)C(=O)N3)C(N)=O)[C@@H](NC(=O)OC(C)(C)C)c3ccccc3)C(C)=C1C2(C)C | 0.97 | 14 | 7 | 11 | – | – | – | – | – | – | – | – | –
2 | COc1cc2cc(c1Cl)N(C)C(=O)C[C@H](OC(=O)[C@H](C)N(C)C(=O)CCSSC(C)(C)[C@H](NC(=O)[C@@H]1CSSC[C@H](NC(=O)[C@H](N)Cc3ccccc3)C(=O)N[C@@H](Cc3ccc(O)cc3)C(=O)N[C@H](Cc3c[nH]c4ccccc34)C(=O)N[C@@H](CCCCN)C(=O)N[C@@H]([C@@H](C)O)C(=O)N1)C(N)=O)[C@@]1(C)O[C@H]1[C@H](C)[C@@H]1C[C@@](O)(NC(=O)O1)[C@H](OC)/C=C/C=C(\C)C2 | 0.015 | 1040 | 8 | – | 0.769 | 0.947 | 1.38 | 1.09 | Non-Toxic | 867 | 100 | – | –
3 | COc1cc2cc(c1Cl)N(C)C(=O)C[C@H](OC(=O)[C@H](C)N(C)C(=O)CCSSC[C@H](NC(=O)[C@@H]1CSSC[C@H](NC(=O)[C@H](N)Cc3ccccc3)C(=O)N[C@@H](Cc3ccc(O)cc3)C(=O)N[C@H](Cc3c[nH]c4ccccc34)C(=O)N[C@@H](CCCCNC(=O)NCCCCCCN)C(=O)N[C@@H]([C@@H](C)O)C(=O)N1)C(N)=O)[C@@]1(C)O[C@H]1[C@H](C)[C@@H]1C[C@@](O)(NC(=O)O1)[C@H](OC)/C=C/C=C(\C)C2 | 3350 | 644 | 581 | – | – | – | – | – | – | – | – | – | Activity (NCI-H69 [12]): inactive
4 | COc1cc2cc(c1Cl)N(C)C(=O)C[C@H](OC(=O)[C@H](C)N(C)C(=O)CCSSCCCN[C@H](Cc1ccccc1)C(=O)N[C@H]1CSSC[C@@H](C(=O)N[C@@H](Cc3c[nH]c4ccccc34)C(N)=O)NC(=O)[C@H](C(C)C)NC(=O)[C@H](CCCCN)NC(=O)[C@@H](Cc3c[nH]c4ccccc34)NC(=O)[C@H](Cc3ccc(O)cc3)NC1=O)[C@@]1(C)O[C@H]1[C@H](C)[C@@H]1C[C@@](O)(NC(=O)O1)[C@H](OC)/C=C/C=C(\C)C2 | 0.19 | 115 | 22 | – | – | – | – | – | – | – | – | Active | –
5 | COc1cc2cc(c1Cl)N(C)C(=O)C[C@H](OC(=O)[C@H](C)N(C)C(=O)CCSSC[C@H](NC(=O)[C@@H]1CSSC[C@H](NC(=O)[C@H](N)Cc3ccccc3)C(=O)N[C@@H](Cc3ccc(O)cc3)C(=O)N[C@H](Cc3c[nH]c4ccccc34)C(=O)N[C@@H](CCCCN)C(=O)N[C@@H]([C@@H](C)O)C(=O)N1)C(N)=O)[C@@]1(C)O[C@H]1[C@H](C)[C@@H]1C[C@@](O)(NC(=O)O1)[C@H](OC)/C=C/C=C(\C)C2 | 0.022 | 910 | 10 | 1 | 0.47 | 0.167 | 2.33 | 1.66 | Non-Toxic | 708 | 100 | Active | Activity [14]: Active; Kd [15]: 9.6 nM; Papp A→B [16]: 0.018 ×10⁻⁶ cm/s; Activity [17]: Active; Kd [18]: 19.8 nM; Activity (IMR-32): 100%; Activity (NCI-H69 [19]): Active; Kd [20]: 310 nM; Kd [21]: 5480 nM; Activity [22]: 100%; Activity [23]: Active; Activity [24]: Active
